Screens as filed in PubChem BioAssay.
Sampled rows, rich in hits. Any-hit rate of the full collection: about 1.2%.
S1P4 agonist – agonists of human S1P4 receptor | S1P4-expressing cell line, agonist reporter assay | O95977 | AID 1509 | hit rate 0.35% among 220,000 | activation, % at 4.98 µM; in the data active = activation above about 11%
Target sequence (O95977 whole entry, looked up): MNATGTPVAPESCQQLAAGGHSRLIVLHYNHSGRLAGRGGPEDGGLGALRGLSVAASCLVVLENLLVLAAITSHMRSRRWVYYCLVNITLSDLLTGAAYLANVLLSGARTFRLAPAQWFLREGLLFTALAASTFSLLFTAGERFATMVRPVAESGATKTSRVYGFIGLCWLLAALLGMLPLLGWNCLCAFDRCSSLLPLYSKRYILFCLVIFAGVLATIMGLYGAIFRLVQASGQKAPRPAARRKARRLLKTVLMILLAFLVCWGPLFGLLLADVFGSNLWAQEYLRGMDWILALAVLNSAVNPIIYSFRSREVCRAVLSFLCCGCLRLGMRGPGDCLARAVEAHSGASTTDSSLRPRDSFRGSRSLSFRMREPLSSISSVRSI
Rad51 HR inh – Rad51 (human) homologous recombination inhibition | Q06609 | hRad51 DNA strand exchange, fluorescence dequenching | inhibition, % at 10 µM | hit rate 0.085% among 200,000 | AID 1385;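 active = inhibition above 40% at the single screening dose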
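Material: hRad51 filaments on single-stranded DNA; Reagent: Donor/quencher-labelled 47-bp dsDNA substrate; Compound: 10 µM final, single point; Schedule: 37 °C 15-min filament assembly, 30-min compound preincubation, 15-min exchange; Technique: FRET fluorescence, excitation 485 nm, emission 520 nm; Benchmarks: control wells and blank wells on each plate.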
Efa HMGR inh – blocks class II HMG-CoA reductase of Enterococcus faecalis. purified E. faecalis HMGR, NADPH absorbance 340 nm kinetic. inhibition, % at 10 µM. hit rate 0.41% among 190,000. AID 1066;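 active = inhibition above a set limit, the median over all tested compounds plus 3 SD, cut at about 9.5% in these data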;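 note: enzyme runs in reverse so mevalonate oxidation gives rising NADPH absorbance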
S1P3 antagonist – antagonists of human S1P3 receptor. Q99500. CHO S1P3 NFAT-BLA reporter, FRET fluorescence, antagonist mode. hit rate 0.27% among 170,000. AID 485. inhibition, % at 4.98 µM;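 active = inhibition above the plate cutoff, the mean inhibition of test wells on that plate plus 3 SD, cut at about 28% in these data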;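 note: cells challenged with S1P at its EC80 of 0.8 µM; blue over green emission ratio from cleaved BLA substrate after 4 h stimulation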
S1P4 antagonist – blocks the human S1P4 receptor. S1P4-expressing cells, antagonist mode, reporter read-out. inhibition, % at 4.98 µM. hit rate 0.26% among 220,000. AID 1510; in the data active = inhibition above about 29%
Calb biofilm kill – mixture kills Candida albicans biofilm cells; C. albicans biofilm persisters + clotrimazole, fluorescence viability; primary screen in compound mixtures of four per well; inhibition, % at 7.6 µM; hit rate 0.02% among 120,000;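 active = inhibition above 30.3% in the primary screen of four-compound pools, then above 30% when the compound was retested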;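 note: compounds exposed to preformed 24 h biofilms for 48 h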
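Test system: C. albicans biofilms. Buffer or medium: RPMI/MOPS medium, pH 7.0. Timing: 48 h compound exposure at 37 °C. Technique: Alamar Blue fluorescence. Evaluation: percent inhibition of biofilm viability.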
S1P4 agonist cf – confirmation of human S1P4 receptor agonists | hit rate 7% among 740 | shares compounds with S1P4 agonist | AID 1523 | S1P4 agonist cell-based reporter assay | activation, % at 4.98 µM; in the data active = activation above about 12%
S1P1 ag – activates human S1P1, counter-screen for S1P4 agonists; hit rate 4% among 740; S1P1 agonist cell-based assay, activation; activation, % at 4.98 µM; AID 1563; shares compounds with S1P4 agonist; in the data active = activation above about 21%
A number is an active result; i = inactive; nt = no result shown.

SMILES	S1P4 agonist	Rad51 HR inh	Efa HMGR inh	S1P3 antagonist	S1P4 antagonist	Calb biofilm kill	S1P4 agonist cf	S1P1 ag
COc1cccc(C(=O)NNC(=O)Cc2cccs2)c1	24	i	i	i	i	i	i	i
CCCCC(=O)Nc1nnn(CCC)n1	i	i	i	i	i	nt	nt	nt
N=c1c[n+](-c2ccc(Cl)cc2)[n-]o1	i	i	i	i	i	nt	nt	nt
CC(C)N(C)CCOC(=O)c1ccc2c(c1)OCCO2	i	i	i	nt	i	i	nt	nt
COc1ccc(N=c2oc3cc(O)ccc3cc2C(=O)NCC2CCCO2)c(OC)c1 (stereo not drawn)	70.9	i	i	i	i	nt	i	i
O=C1CCC([N+](=O)[O-])C(c2ccc3c(c2)OCO3)N1 (stereo not drawn)	114	i	i	i	i	i	i	i
O=C(Nc1ccccc1)C1=C[C@H](c2csc3ccccc23)C[C@H](OCc2ccc(CO)cc2)O1	16.4	i	i	i	i	i	i	i
O=C(C1=C[C@@H](c2csc3ccccc23)C[C@@H](OCc2ccc(CO)cc2)O1)N1CCOCC1	i	i	i	i	i	i	nt	nt
O=C(CN1c2ccccc2Sc2ccccc21)NNC(=S)Nc1ccc(Cl)cc1	94.1	i	nt	i	i	i	i	i
COc1ccc(C2CC(c3cccs3)=NN2c2ccc(C=O)cc2)cc1 (stereo not drawn)	23	i	i	i	i	i	17	21
COc1cccc(NC(=O)CCC(=O)NCc2ccco2)c1	i	i	i	nt	i	nt	nt	nt
COCCn1c(=NC(=O)c2ccc3c(c2)OCCO3)sc2cc(S(N)(=O)=O)ccc21	15.9	nt	i	i	i	i	i	i
COc1ccc(NC(=O)CSc2nc(C)cs2)c(OC)c1	73.9	i	i	i	i	i	i	i
Cc1ccccc1-n1c(=O)c(C#N)cc2c(=O)n3ccccc3nc21	44	i	i	nt	i	nt	27	46
CCn1c(O)c(N=NC(=O)CNC(=O)/C=C/c2ccco2)c2ccccc21	i	i	i	nt	i	nt	nt	nt
CCOC(=O)c1ccc(NC(=O)CCc2nc(-c3ccccc3Cl)no2)cc1	12	i	i	i	i	nt	i	i
COc1ccc(N2CCN(CC(=O)Nc3ccc(SC(F)F)cc3)CC2)cc1	i	i	i	i	i	i	nt	nt
COc1ccc(-c2c(C#N)c(N)nc3c2CCc2ccccc2-3)cc1OC	13.6	i	i	nt	i	nt	18.5	i
O=c1cc(N2CCOCC2)[nH]c(=O)n1Cc1ccc(F)cc1	i	i	i	i	i	nt	nt	nt
Cc1cc(C)nc(-n2nc(C)cc2NC(=O)CNCc2ccccc2)n1	i	i	i	nt	i	nt	nt	nt
CCOC(=O)c1nc(NNC(C)=O)sc1C	i	i	i	i	i	i	nt	nt
CCOC(=O)C1CCN(c2cc(C)nc3cc(-c4cccc(F)c4)nn23)CC1	13	i	i	i	i	nt	i	i
CCN(c1ccccc1)S(=O)(=O)c1cc([N+](=O)[O-])ccc1N	17.0	nt	i	i	i	i	18.9	i
O=c1cc(-c2ccc([N+](=O)[O-])cc2)c2ccc(O)cc2o1	11.9	i	i	i	i	i	i	i
O=C1COc2ccc(C(=O)NCc3ccco3)cc2N1	i	i	i	i	i	nt	nt	nt
SMILES	S1P4 agonist	Rad51 HR inh	Efa HMGR inh	S1P3 antagonist	S1P4 antagonist	Calb biofilm kill	S1P4 agonist cf	S1P1 ag
Cc1cccc(OCC(=O)NNC(=O)CSc2ncc(C#N)c(N)n2)c1	i	i	i	nt	i	nt	nt	nt
CCn1c(=O)c(-c2nc3ccccc3[nH]2)c(O)c2ccccc21	35	i	i	i	i	i	i	i
CCCC(=O)Nc1ccc(-c2nc3cc(C)c(C)cc3o2)cc1	13.1	i	i	i	i	nt	i	i
O=C(Nc1ccnc(-c2cccnc2)n1)c1ccc(Cl)c(Cl)c1	27	i	i	nt	i	nt	i	i
Cn1c(SCC(=O)c2ccccc2)nnc1C1CC1	i	i	i	i	i	nt	nt	nt
CC(C)n1c(=NC(=O)c2ccco2)c(C#N)cc2c(=O)n3ccccc3cc21	11.8	nt	i	i	i	nt	i	i
O=C(NC1CCCCC1)C(c1ccncc1)N(Cc1ccc2c(c1)OCO2)C(=O)C(F)(F)F (stereo not drawn)	i	i	i	nt	i	i	nt	nt
Cc1c2cnn(-c3ccccc3)c(=O)c2c(C)n1CCCC(=O)N1CCN(C2CCCCC2)CC1	i	i	nt	i	i	i	nt	nt
CCOc1ccccc1N=c1oc2cc(O)ccc2cc1C(=O)NCC1CCCO1 (stereo not drawn)	61.0	i	i	nt	i	nt	i	i
O=C(CSc1ccc(-c2cccs2)nn1)Nc1ccccc1	34.6	i	i	i	i	i	i	i
COC(=O)c1c(NC(=O)C2COc3ccccc3O2)sc2c1CCN(Cc1ccccc1)C2 (stereo not drawn)	i	i	i	i	i	i	nt	nt
COc1ccc(OC)c(NC(=O)c2ccccc2N(Cc2ccccc2)S(C)(=O)=O)c1	58	i	i	i	i	i	i	i
CCc1c(C(=O)Nc2ccc(OC)cc2)[nH]c(C)c1C(C)=O	i	i	i	i	i	nt	nt	nt
O=[N+]([O-])c1cccc(-c2ccc3nnc(SCc4ccccn4)n3n2)c1	i	i	i	i	i	i	nt	nt
CC(=O)N=c1c(C#N)cc2c(=O)n3ccccc3nc2n1CCCOC(C)C	16	nt	nt	i	i	i	i	i
COCCSc1ccccc1C(=O)N1CCCC1	i	i	i	i	i	nt	nt	nt
Cc1onc(-c2ccccc2)c1C(=O)NCCN1CCOCC1	16.8	nt	i	i	i	nt	i	i
Cc1ccc(C(=O)Nc2ccnc(-c3cccnc3)n2)cc1	i	i	i	i	i	i	nt	nt
Cc1cc(C)cc(NC(=O)CSc2ccc(-c3cccs3)nn2)c1	i	i	i	i	i	i	nt	nt
COCn1c(-c2cccc(Br)c2)nc2ccccc21	82	i	i	i	i	nt	i	i
Cc1cc(C)n2c(=O)c3ccc(Cl)cc3nc2c1C#N	i	i	i	i	i	i	nt	nt
CCCC(=O)N1CCN(c2ccc(NC(=O)C(C)(C)C)cc2Cl)CC1	i	nt	i	i	i	i	nt	nt
O=C(O)c1cccc(C(=O)c2cccc(C(=O)O)c2)c1	41.1	nt	i	i	i	i	i	i
CCCCC(=O)NC(=S)Nc1nnn(CCC)n1	178.9	i	i	i	i	i	i	i
COc1cccc(CNc2cccc(C(F)(F)F)c2)c1O	17.0	i	i	i	i	i	i	i
COc1ccc(NC(=O)CSc2ccccc2)c([N+](=O)[O-])c1	i	i	i	i	i	i	nt	nt
CNC(=O)c1[nH]cnc1C(=O)N[C@@H](Cc1ccccc1)C(=O)OCc1ccccc1	23.4	i	i	i	i	i	56.0	37.7
O=[N+]([O-])c1ccc2c(c1)CNc1ccccc1O2	33	i	i	i	i	i	i	i
CCN(C(=S)Nc1ccc(C(C)=O)cc1)C1CCCCC1	41.7	i	i	i	i	i	i	i
